Compound activity (PubChem BioAssay)
procasp7 counter = counter-screen: procaspase-7 (human) activation; recombinant procaspase-7, Ac-DEVD-pNA absorbance 405 nm; D23A/D198A/D206A triple mutant, cannot self-cleave; scale: DMSO 0, 5 µM enzyme 100; activation, % at 8.5 µM; 0.093% of 330,000 active; AID 463210;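 active = percent activation above the screen-wide mean plus 3 SD, cut at about 25% in these data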
Target sequence (P55210 whole entry D23A/D198A/D206A): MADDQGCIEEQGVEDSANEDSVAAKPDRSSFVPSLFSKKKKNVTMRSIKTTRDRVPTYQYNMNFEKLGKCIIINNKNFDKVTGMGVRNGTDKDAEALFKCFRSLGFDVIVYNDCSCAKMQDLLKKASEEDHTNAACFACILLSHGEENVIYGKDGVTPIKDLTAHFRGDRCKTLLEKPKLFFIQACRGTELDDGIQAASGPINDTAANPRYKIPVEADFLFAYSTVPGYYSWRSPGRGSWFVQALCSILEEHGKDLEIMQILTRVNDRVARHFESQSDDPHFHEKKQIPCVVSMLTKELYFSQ
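System: Uncleavable procaspase-7 mutant enzyme; Amount: 2 µM procaspase-7 mutant as dispensed; Schedule: 1 h compound preincubation, 2 h substrate cleavage, 25 °C; Measured by: 405 nm absorbance of p-nitroaniline; Evaluation: percent activation from buffer-corrected 0–120 min absorbance change; Control set: low DMSO alone, high DMSO plus 5 µM PC-7.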
CHT inh = inhibitors of human choline transporter CHT; AID 488975; 0.86% of 310,000 active; CHT-expressing cells, membrane potential dye, choline response; stronger effect = lower value; B-score at 10 µM; Q9GZV3;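 active = B-score over 3 SD under the library average, and starting fluorescence ratio not unusually high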;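 also: choline stimulus applied at its EC90 after an EC20 pre-addition; B-score computed on integrated fluorescence ratio after choline addition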
procasp3 activ = activates human procaspase-3; 0.11% of 330,000 active; recombinant procaspase-3 D3A, Ac-DEVD-pNA absorbance 405 nm; activation, % at 8.5 µM; P42574; AID 463141;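 active = activation above the mean of all tested compounds plus 3 SD, cut at about 21% in these data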;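 also: 0% = DMSO alone and 100% = DMSO wells spiked with extra 5 µM PC-3 D3A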
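Compound: 8.5 µM single point, 0.8% DMSO / Material: Autoprocessing-dead procaspase-3 D3A mutant enzyme / Timing: 1 h preincubation plus 2 h reaction at 25 °C / Medium: Zinc-free HEPES/NaCl buffer with 0.01% Triton X-100 at pH 7.4 / Technique: 405 nm absorbance of p-nitroaniline, reads at 0 and 120 min / Repeats: one well per compound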
CHT PAM = allosteric activators of human choline transporter CHT; 0.49% of 310,000 active; CHT-expressing cells, membrane potential dye, choline EC20; stronger effect = higher value; LV-AA mutant CHT in HEK293 cells; B-score at 10 µM; Q9GZV3;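 active = initial fluorescence not abnormally high and integrated response B-score, plate-corrected, over 3 SD above library mean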
CHT inh conf = confirmation of human choline transporter CHT inhibitors | 70% of 2,400 active | shares compounds with CHT inh | CHT-expressing cells, choline membrane potential dye; LV-to-AA substituted CHT, HEK293 cells | CHT activity remaining % of control (stronger effect = lower value), % at 10 µM;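 active = choline transporter activity left, mean of duplicates at 10 µM, below buffer-only control mean minus 3 SD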;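 also: depolarization triggered by choline at its EC90 following an EC20 pre-addition; 0% = hemicholinium-3 full block and 100% = buffer-only control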
HEK293 CHT ctr = CHT inhibitor counter-screen hit in parental HEK293 cells. membrane potential ratio readout (active if shifted either direction beyond buffer ±3SD; no single direction) at 10 µM. shares compounds with CHT inh. 4% of 2,400 active. AID 493222. membrane potential dye, choline response; active = decrease or increase beyond buffer ±3SD;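 also: parental cells lack the transporter so any hit is non-specific; ratio is peak minus trough fluorescence over baseline after EC90 choline challenge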
* hit, by the source's call; i = inactive; x = not tested or not shown. Most compounds without a hit are left out; they make up all but 1.3% or so of the library.

SMILES	procasp7 counter	CHT inh	procasp3 activ	CHT PAM	CHT inh conf	HEK293 CHT ctr
COc1ccccc1-c1coc2cc(O)cc(O)c2c1=O	10	-5.9*	-2	i	65%*	i
CCOC(=O)C1CCCN(C/C(O)=C(\C#N)c2nc(-c3ccc(Cl)cc3)cs2)C1 (stereo unspecified)	4	-5.7*	2	i	i	i
Cn1c(SCc2nc(-c3ccc(Br)cc3)no2)nnc1-c1ccco1	1	i	4	i	x	x
Cc1ccc(-c2csc(NC(=O)c3ccccc3F)c2C(=O)O)cc1	10	-5.1*	0	i	45%*	i
CC(C)C(NC(=O)c1ccccc1Cl)C(=O)OCc1nc2scc(-c3ccccc3Cl)c2c(=O)[nH]1 (stereo unspecified)	5	-5.1*	2	i	i	i
COc1cc(/C=C2\SC(=Nc3ccccc3OC)NC2=O)ccc1O	-10	-5.4*	1	i	i	i
Cc1ccc(C)c(N2CCN(C(=O)c3ccc4nsnc4c3)CC2)c1	-1	i	0	i	x	x
CCOC(=O)C1CCN(c2nc(-c3ccccc3)nc3c2oc2ccccc23)CC1	-8	i	10	i	x	x
COc1cccc(C(=O)NC(C)c2cccc3ccccc23)c1OC (stereo unspecified)	2	i	4	i	x	x
Cc1cc(Nc2ccc(O)cc2)ccc1N	-11	x	-8	x	x	x
O=C(Nc1nnc(C(F)(F)F)s1)C1COc2ccccc2O1 (stereo unspecified)	1	-5.4*	2	i	49%*	i
CC1CCCC(NC(=O)c2ccc(CNc3c(N4CCCC4)c(=O)c3=O)cc2)C1C (stereo unspecified)	-1	-13*	17	i	0.2%*	i
CCOc1ccc(C2=CC(=O)C[C@H](c3ccc(OC)cc3)C2)cc1	4	x	3	x	x	x
CC(C)c1ccc(CNCc2ccccc2)cc1	8	-5.1*	8	i	42%*	-15*
Cc1ccc(C)c(S(=O)(=O)NCc2ccncc2)c1	4	i	-3	i	x	x
COCCNC(=O)C(=O)NCC(c1ccc2c(c1)OCO2)N1CCN(c2ccc(F)cc2)CC1 (stereo unspecified)	7	i	4	i	x	x
COc1ccc(S(=O)(=O)N2c3ccccc3OCC2C(C)(C)C)cc1 (stereo unspecified)	-3	i	1	i	x	x
O=C(O)c1ccccc1C(=O)N1CCN(c2cccc(Cl)c2)CC1	7	i	-2	i	x	x
O=C(C[n+]1cc(Br)cc2ccccc21)c1ccc(Br)cc1	-7	-5.7*	0	i	30%*	i
CN(CCCNC(=O)CCc1cn(C)c2ccccc12)C1CCCCC1	-6	i	2	i	x	x
CN1CCN(CCOCCOc2ccc(Br)cc2Cl)CC1	-1	-6.7*	1	i	56%*	i
O=C(CCl)N(c1ccc(Cl)cc1)c1c[nH]c2ccccc12	3	-5.9*	-5	i	56%*	i
Cc1cccc(N/C(N)=N/c2nc(C(F)(F)F)cc(=O)[nH]2)c1C	-4	i	3	i	x	x
CCN(CC)CCCN(C(=O)c1ccco1)c1nc(-c2ccc(Cl)cc2)cs1	-9	-6.3*	-7	i	37%*	i
O=C(C[n+]1cccc(Br)c1)c1ccc(-c2ccccc2)cc1	-1	-15*	5	i	-0.8%*	i
COc1ccc(NC(=O)N2CCC(n3cnc4ccccc43)CC2)cc1	15	-5.8*	3	i	37%*	i
CC1CC(C)(C)N(C(=O)CN2C(=O)c3ccccc3C2=O)c2ccccc21 (stereo unspecified)	-6	-16*	11	i	62%*	i
CCCCN1C(=O)C(=O)N(CC(=O)c2cc(C)n(-c3cc(C)on3)c2C)C1=O	10	x	5	x	x	x
Oc1c(Br)cc(Br)cc1C=NCc1ccc(F)cc1	-2	-7.1*	-1	i	57%*	i
CC(Sc1ccsc1[N+](=O)[O-])C(=O)NCCc1ccc(Cl)cc1 (stereo unspecified)	-3	i	3	i	x	x
